# Laboratory results published in ChEMBL document CHEMBL2029249, “N-Methyl-3-(tetrahydro-2H-pyran-4-yl)-2,3,4,9-tetrahydro-1H-carbazole-6-carboxamides as a novel class of cannabinoid receptors agonists with low CNS penetration” (Bioorg Med Chem Lett, 2012).
# Columns and labels:
# [1] = Oral bioavailability in Sprague-Dawley rat at 9 umol/kg; format: ADME, organism-based; settings: in vivo
# Cannabinoid receptor 1 [2] = target: T1, Cannabinoid receptor 1 (Homo sapiens, UniProt P21554); experiment: Agonist activity at human CB1 receptor expressed in HEK293 cells assessed as [35S]GTPgamma binding relative to WIN55212-2; format: functional, cell-based
# Outline: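 GTPγ35S binding on membranes from HEK293 EBNA cells stably transfected with cloned human CB1; Emax relative to WIN55,212-2 as reference agonist; means of at least three measurements.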
# [3] = Thermodynamic solubility of the compound at pH 7.4; settings: buffer
# [4] = Intrinsic clearance in rat liver microsomes; format: ADME, Microsome; settings: read-out: CLH
# Outline: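 Rat liver microsomes; intrinsic clearance expressed per mg microsomal protein.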
# [5] = Cmax in Sprague-Dawley rat at 9 umol/kg, po; format: ADME, organism-based; parameters: dose 9 umol/kg, route oral; settings: in vivo
# [6] = Volume of distribution at steady state in Sprague-Dawley rat at 2 umol/kg, iv; format: ADME, organism-based; settings: in vivo, read-out: Vdss
# Cytochrome P450 2C9 = Cytochrome P450 2C9 (Homo sapiens, UniProt P11712); experiment: Inhibition of CYP2C9 in human liver microsomes; format: ADME, Microsome
# [7] = Tmax in Sprague-Dawley rat at 9 umol/kg, po; format: ADME, organism-based; settings: in vivo
# [8] = Plasma protein binding in Sprague-Dawley rat; format: ADME, cell-free; settings: read-out: PPB (converted)
# [9] = Intrinsic clearance in human liver microsomes at 1 uM in presence of NADPH; format: ADME, Microsome; settings: read-out: CLH
# Cytochrome P450 3A4 = Cytochrome P450 3A4 (Homo sapiens, UniProt P08684); experiment: Inhibition of CYP3A4 in human liver microsomes; format: ADME, Microsome
# Rattus norvegicus = experiment: Analgesic activity in sc dosed rat assessed as reversal of carrageenan-induced heat hyperalgesia; format: functional, organism-based
# Outline: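 Rat carrageenan inflammatory pain model; reversal of heat hyperalgesia after subcutaneous dosing at 10, 30 and 100 µmol/kg.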
# Cannabinoid receptor 2 = Cannabinoid receptor 2 (Homo sapiens, UniProt P34972); experiment: Binding affinity to human CB2 receptor
# [10] = Clearance in Sprague-Dawley rat at 2 umol/kg, iv; format: ADME, organism-based; settings: in vivo
# [11] = Apparent permeability from apical to basal side of human Caco2 cells at 10 uM; settings: Caco-2
# Cannabinoid receptor 1 [12] = target: T1, Cannabinoid receptor 1; experiment: Displacement of [3H]CP55940 from human CB1 receptor expressed in HEK293 cells; format: cell-based
# Cytochrome P450 1A2 = target: T2, Cytochrome P450 1A2 (Homo sapiens, UniProt P05177); experiment: Inhibition of CYP1A2 in human liver microsomes; format: ADME, Microsome
# T2 sequence (P05177 whole entry): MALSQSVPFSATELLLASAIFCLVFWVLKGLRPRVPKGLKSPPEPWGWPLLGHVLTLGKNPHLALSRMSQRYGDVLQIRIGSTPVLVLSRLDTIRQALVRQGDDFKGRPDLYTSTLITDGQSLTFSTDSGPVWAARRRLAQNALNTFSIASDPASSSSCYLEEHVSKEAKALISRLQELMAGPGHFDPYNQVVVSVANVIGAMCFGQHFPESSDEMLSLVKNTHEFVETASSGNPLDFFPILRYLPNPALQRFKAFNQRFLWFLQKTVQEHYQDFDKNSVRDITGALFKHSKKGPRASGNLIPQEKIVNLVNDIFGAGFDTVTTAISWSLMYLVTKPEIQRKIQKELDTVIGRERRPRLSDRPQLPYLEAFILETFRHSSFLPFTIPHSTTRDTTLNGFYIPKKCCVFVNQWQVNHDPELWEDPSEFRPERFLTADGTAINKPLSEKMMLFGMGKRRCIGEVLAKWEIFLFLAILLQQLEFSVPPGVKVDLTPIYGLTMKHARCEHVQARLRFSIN
# Plasma [13] = experiment: Plasma concentration in rat carrageenan inflammatory pain model at 30 umol/kg, sc; format: ADME, cell-free
# Outline: (§1)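 Rats in carrageenan inflammatory pain model dosed sc at 10, 30 or 100 µmol/kg; total plasma and brain levels by protein precipitation with ACN (brain homogenised first), centrifugation 9000g, 30 min, 4 °C, then reversed-phase LC-electrospray MS/MS against a serial-dilution calibration curve.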
# Cytochrome P450 2D6 = Cytochrome P450 2D6 (Homo sapiens, UniProt P10635); experiment: Inhibition of CYP2D6 in human liver microsomes; format: ADME, Microsome
# Plasma [14] = experiment: Plasma concentration in rat carrageenan inflammatory pain model at 10 umol/kg, sc; format: ADME, cell-free; outline: as §1
# Cannabinoid receptor 1 [15] = target: T1, Cannabinoid receptor 1; experiment: Agonist activity at human CB1 receptor expressed in HEK293 cells assessed as [35S]GTPgamma binding; format: functional, cell-based
# [16] = Terminal half life in Sprague-Dawley rat at 2 umol/kg, iv; format: ADME, organism-based; settings: in vivo, read-out: beta t1/2 (converted)
# Cytochrome P450 2C19 = Cytochrome P450 2C19 (Homo sapiens, UniProt P33261); experiment: Inhibition of CYP2C19 in human liver microsomes; format: ADME, Microsome
# Outline: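 IC50 determined in human liver microsomes as part of a five-isoform panel (CYP1A2, CYP2C9, CYP2C19, CYP2D6, CYP3A4) to assess drug-interaction potential.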
# Plasma [17] = experiment: Plasma concentration in rat carrageenan inflammatory pain model at 100 umol/kg, sc; format: ADME, cell-free; outline: as §1
# [18] = Ratio of drug level in brain to plasma in rat by microdialysis assay
# Brain = experiment: Drug uptake in carrageenan inflammatory pain model of rat brain at 10 to 100 umol/kg, sc; format: ADME, organism-based; settings: in vivo; outline: as §1
# T1 sequence (P21554 whole entry): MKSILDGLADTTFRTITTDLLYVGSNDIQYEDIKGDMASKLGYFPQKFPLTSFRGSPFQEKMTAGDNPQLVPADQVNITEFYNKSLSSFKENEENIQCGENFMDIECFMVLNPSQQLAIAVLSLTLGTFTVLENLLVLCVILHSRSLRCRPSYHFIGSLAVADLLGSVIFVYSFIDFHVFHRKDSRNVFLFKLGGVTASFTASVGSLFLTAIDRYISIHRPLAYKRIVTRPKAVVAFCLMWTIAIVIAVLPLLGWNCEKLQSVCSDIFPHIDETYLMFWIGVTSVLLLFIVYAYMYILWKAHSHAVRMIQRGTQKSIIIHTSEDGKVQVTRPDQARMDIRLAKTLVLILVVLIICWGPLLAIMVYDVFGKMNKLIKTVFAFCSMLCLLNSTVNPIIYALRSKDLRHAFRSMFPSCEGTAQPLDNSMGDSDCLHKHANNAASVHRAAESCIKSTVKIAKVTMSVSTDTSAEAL
# Cannabinoid receptor 2, sequence (P34972 whole entry): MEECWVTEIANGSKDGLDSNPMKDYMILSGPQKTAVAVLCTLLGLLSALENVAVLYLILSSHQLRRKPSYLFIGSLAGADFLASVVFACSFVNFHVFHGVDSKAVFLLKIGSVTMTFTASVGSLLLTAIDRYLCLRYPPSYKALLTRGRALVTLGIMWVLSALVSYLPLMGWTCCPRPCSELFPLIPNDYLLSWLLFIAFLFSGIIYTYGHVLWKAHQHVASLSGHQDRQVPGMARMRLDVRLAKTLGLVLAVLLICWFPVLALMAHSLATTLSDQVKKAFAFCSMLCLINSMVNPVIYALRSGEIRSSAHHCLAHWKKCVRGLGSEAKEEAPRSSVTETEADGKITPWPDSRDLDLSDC
# Cytochrome P450 2C9, sequence (P11712 whole entry): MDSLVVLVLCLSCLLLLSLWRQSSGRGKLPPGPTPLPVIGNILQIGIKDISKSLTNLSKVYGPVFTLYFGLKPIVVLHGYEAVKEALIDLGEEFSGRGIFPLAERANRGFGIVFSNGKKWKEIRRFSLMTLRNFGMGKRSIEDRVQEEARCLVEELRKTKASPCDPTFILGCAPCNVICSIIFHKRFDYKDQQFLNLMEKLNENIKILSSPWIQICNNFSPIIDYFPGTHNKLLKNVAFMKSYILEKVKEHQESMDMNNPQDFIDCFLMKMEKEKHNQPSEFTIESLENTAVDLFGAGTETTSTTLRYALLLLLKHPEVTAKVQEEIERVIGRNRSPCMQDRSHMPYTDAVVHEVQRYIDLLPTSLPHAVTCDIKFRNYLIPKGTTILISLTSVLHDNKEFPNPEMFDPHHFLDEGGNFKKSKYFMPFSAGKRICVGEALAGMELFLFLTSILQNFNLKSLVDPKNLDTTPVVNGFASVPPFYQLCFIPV
# Cytochrome P450 2C19, sequence (P33261 whole entry, canonical isoform): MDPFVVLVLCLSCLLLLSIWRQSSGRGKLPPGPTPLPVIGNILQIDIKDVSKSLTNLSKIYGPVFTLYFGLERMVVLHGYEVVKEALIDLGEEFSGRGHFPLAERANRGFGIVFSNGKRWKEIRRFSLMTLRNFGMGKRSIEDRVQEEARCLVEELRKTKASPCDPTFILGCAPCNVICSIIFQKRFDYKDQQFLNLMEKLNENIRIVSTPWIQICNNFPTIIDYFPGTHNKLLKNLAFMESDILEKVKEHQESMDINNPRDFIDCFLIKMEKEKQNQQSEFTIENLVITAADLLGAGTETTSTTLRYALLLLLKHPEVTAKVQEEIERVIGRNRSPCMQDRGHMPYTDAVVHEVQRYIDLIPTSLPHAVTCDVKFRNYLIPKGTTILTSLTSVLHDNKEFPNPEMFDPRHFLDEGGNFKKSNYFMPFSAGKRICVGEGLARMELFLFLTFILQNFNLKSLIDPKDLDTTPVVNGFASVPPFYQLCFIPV
# Cytochrome P450 2D6, sequence (P10635 whole entry): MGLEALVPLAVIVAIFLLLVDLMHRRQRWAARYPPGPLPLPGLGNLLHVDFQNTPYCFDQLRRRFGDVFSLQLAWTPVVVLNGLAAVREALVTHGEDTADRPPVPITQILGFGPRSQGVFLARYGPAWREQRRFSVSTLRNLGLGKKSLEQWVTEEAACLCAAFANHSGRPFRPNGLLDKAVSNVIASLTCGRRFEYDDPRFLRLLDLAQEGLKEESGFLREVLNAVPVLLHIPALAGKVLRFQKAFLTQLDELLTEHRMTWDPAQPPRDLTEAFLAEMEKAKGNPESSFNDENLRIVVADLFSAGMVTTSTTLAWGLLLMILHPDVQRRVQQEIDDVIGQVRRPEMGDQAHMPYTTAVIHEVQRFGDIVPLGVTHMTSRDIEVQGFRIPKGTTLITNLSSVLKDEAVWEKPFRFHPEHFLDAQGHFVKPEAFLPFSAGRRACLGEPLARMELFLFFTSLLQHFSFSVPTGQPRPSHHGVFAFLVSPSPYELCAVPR
# Cytochrome P450 3A4, sequence (P08684 whole entry): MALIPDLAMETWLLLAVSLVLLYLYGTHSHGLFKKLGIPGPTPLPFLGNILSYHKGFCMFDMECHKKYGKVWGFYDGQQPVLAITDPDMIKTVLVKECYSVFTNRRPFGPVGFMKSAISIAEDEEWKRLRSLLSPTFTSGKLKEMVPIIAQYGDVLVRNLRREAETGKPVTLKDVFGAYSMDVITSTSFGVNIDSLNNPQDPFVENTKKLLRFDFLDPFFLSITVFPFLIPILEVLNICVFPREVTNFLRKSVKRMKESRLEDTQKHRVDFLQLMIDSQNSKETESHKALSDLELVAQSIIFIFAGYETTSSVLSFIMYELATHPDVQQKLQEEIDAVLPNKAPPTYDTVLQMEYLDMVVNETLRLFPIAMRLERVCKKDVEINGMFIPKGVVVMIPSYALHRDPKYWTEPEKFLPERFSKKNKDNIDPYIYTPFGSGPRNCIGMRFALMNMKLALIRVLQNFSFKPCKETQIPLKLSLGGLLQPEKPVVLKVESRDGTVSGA
compound,measurement,setting,value
CNC(=O)CCCN(C)C(=O)c1ccc2c(c1)c1c(n2C)CC[C@@H](C2CCOCC2)C1,bioavailability,[1],100%
same,Emax,Cannabinoid receptor 1 [2],116%
same,solubility thermodynamic,[3],1120 µM
same,microsomal CLint,[4],61 µL/min/mg
same,Cmax,[5],6.3 µM
same,Vd,[6],0.3 L/kg
same,IC50,Cytochrome P450 2C9,7 µM
same,Tmax,[7],2.2 h
same,fraction unbound,[8],0.021
same,microsomal CLint at 1 µM,[9],26 µL/min/mg
same,INH,Cytochrome P450 3A4,> 20 µM
same,Activity,Rattus norvegicus,Dose-dependent effect
same,Ki,Cannabinoid receptor 2,15.5 nM
same,clearance,[10],2.8 mL/min/kg
same,Papp A→B at 10 µM,[11],12 ×10⁻⁶ cm/s
same,Ki,Cannabinoid receptor 1 [12],29.3 nM
same,INH,Cytochrome P450 1A2,> 20 µM
same,concentration,Plasma [13],9.1 µM
same,INH,Cytochrome P450 2D6,> 20 µM
same,concentration,Plasma [14],6.9 µM
same,EC50,Cannabinoid receptor 1 [15],51.4 nM
same,half-life,[16],144 min
same,INH,Cytochrome P450 2C19,> 20 µM
same,concentration,Plasma [17],50.7 µM
same,Kp,[18],0.02
same,Drug uptake,Brain,Not Active
